# The source made the active and inactive calls. No cut-off for these calls is given here.
# Key:
# [1] = Drug uptake in cytoplasm of human A549 cells at 1 uM after 0.25 to 3 hrs by Hoechst 33342 staining based fluorescence microscopy; type: ADME, cell-based; details: a549, 1 µM
# How it was run: (§1)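 A549 cells on coverslips loaded with dyes (1 µM) for 0.25, 0.5, 1, 2 or 3 h at 37 °C, washed, counterstained with Hoechst 33342 (10 µM), mounted in 70% glycerol; red dye and blue nuclear fluorescence imaged by fluorescence microscopy (40×) and overlaid.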
# [2] = system: A549; test: Photocytotoxicity against human A549 cells assessed as decrease in cell viability at 500 to 5000 nM preincubated for 1 hr followed by 0.77 mW/cm2 white light irradiation measured after 24 hrs by MTT assay; type: functional, cell-based; details: TDE = time-dependent effect
# How it was run: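 A549 cells (1×10^4/well), plated overnight, given compound for 1 h in serum-free medium, washed twice with PBS, irradiated 0.5, 1, 2 or 4 h at 0.77 mW/cm² (37 °C, 5% CO₂), then 24 h in regular medium; MTT 0.5 mg/mL for 6 h, formazan dissolved in 0.01 N HCl/10% SDS, A550.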
# [3] = Cytotoxicity against human A549 cells assessed as decrease in cell viability up to 200 uM after 48 hrs under dark condition by MTT assay; type: toxicity, cell-based; details: a549, 48 h
# How it was run: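 Dark toxicity: A549 cells treated as in the MTT protocol (1 h compound exposure, serum-free medium, washed) with no light, then assessed at 48 h by MTT (0.5 mg/mL, 6 h, formazan in HCl/SDS, A550).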
# [4] = Photocytotoxicity against human A549 cells assessed as decrease in cell viability preincubated for 1 hr followed by 0.77 mW/cm2 white light irradiation for 80 mins measured after 24 hrs by MTT assay; type: functional, cell-based; details: A549, light or radiation study
# How it was run: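 IC50 from MTT: A549 cells (1×10^4/well) given graded compound concentrations 1 h in serum-free DMEM (vehicle ≤0.1% DMSO), washed, photo-exposed 80 min at 0.77 mW/cm², regular medium 24 h; MTT 0.5 mg/mL 6 h, A550; viability relative to vehicle control; four replicates, three experiments, mean ± SEM.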
# [5] = system: A549; test: Photocytotoxicity against human A549 cells assessed as necrosis at 2.5 uM preincubated for 1 hr followed by 0.77 mW/cm2 white light irradiation for 80 mins measured after 2 hrs by trypan blue staining based phase contrast microscopy; type: functional, cell-based
# How it was run: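 Cells (1×10^5/well) on coverslips treated 1 h with dye (2.5 µM) or 0.1% DMSO, irradiated 80 min, serum added, 2 h later washed, stained with 0.1% trypan blue in PBS for 5 min, then viewed by phase-contrast microscopy at 40×.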
# [6] = species: Bos taurus; test: Binding affinity to calf thymus duplex DNA assessed as decrease in intensities of maximum absorption at 20 uM by spectrophotometric titration analysis
# [7] = species: Bos taurus; test: Binding affinity to calf thymus duplex DNA by UV-visible spectra analysis
# [8] = species: Bos taurus; test: Binding affinity to calf thymus duplex DNA assessed as decrease in intensities of maximum absorption at 20 uM by spectrophotometric titration analysis
# [9] = Drug uptake in human A549 cells assessed as mean fluorescence intensity at 2.5 uM after 2 hrs by flow cytometry (reference value: 2.4 +/- 1.1); type: ADME, cell-based; details: a549, 2 h
# [10] = Drug uptake in human A549 cells assessed as mean fluorescence intensity at 2.5 uM after 4 hrs by flow cytometry (reference value: 2.4 +/- 1.1); type: ADME, cell-based; details: a549, 4 h
# [11] = Drug uptake in human A549 cells assessed as mean fluorescence intensity at 2.5 uM after 8 hrs by flow cytometry (reference value: 2.4 +/- 1.1); type: ADME, cell-based; details: a549, 8 h
# [12] = Drug uptake in human A549 cells assessed as mean fluorescence intensity at 2.5 uM after 16 hrs by flow cytometry (reference value: 2.4 +/- 1.1); type: ADME, cell-based; details: a549, 16 h
# [13] = Drug uptake in human A549 cells assessed as mean fluorescence intensity at 2.5 uM after 24 hrs by flow cytometry (reference value: 2.4 +/- 1.1); type: ADME, cell-based; details: a549, 24 h
# [14] = Drug uptake in human A549 cells at 1 uM after 0.25 to 3 hrs by Hoechst 33342 staining based fluorescence microscopy; type: ADME, cell-based; details: a549, 1 µM; how it was run: as §1
SMILES,Drug uptake [1],Activity [2],Activity [3],IC50 [4],Activity [5],Activity [6],Kb [7],Activity [8],Flu intensity [9],Flu intensity [10],Flu intensity [11],Flu intensity [12],Flu intensity [13],Drug uptake [14]
CCC1=C(C)C2=C(c3ccccc3)c3c(C)c(CC)c(C)n3[B-](F)(F)[N+]2=C1/C=C/c1ccc(O)cc1,Active,Tde,Non-Toxic,6.4 µM,,,,,,,,,,
CCC1=C(C)C2=C(c3ccc(O)cc3)c3c(C)c(CC)c(C)n3[B-](F)(F)[N+]2=C1C,Active,Tde,Non-Toxic,2.1 µM,Active,,,,,,,,,
CCC1=C(C)C2=C(c3ccc(O[C@H]4O[C@H](CO)[C@@H](O)[C@H](O)[C@H]4O)cc3)c3c(C)c(CC)c(C)n3[B-](F)(F)[N+]2=C1C,Active,Tde,Non-Toxic,> 10 µM,,Active,3.4 ×10⁴ /M,Active,,,,,,
CCC1=C(C)C2=C(C)c3c(C)c(CC)c(C)n3[B-](F)(F)[N+]2=C1/C=C/c1ccc(O)cc1,Active,Tde,Non-Toxic,6.5 µM,,,,,88,53.7,43.9,40.9,38.4,
CCC1=C(C)C2=C(c3ccccc3)c3c(C)c(CC)c(C)n3[B-](F)(F)[N+]2=C1/C=C/c1ccc(O[C@H]2O[C@H](CO)[C@@H](O)[C@H](O)[C@H]2O)cc1,Active,Tde,Non-Toxic,2.5 µM,,,,,,,,,,
CCC1=C(C)C2=C(C)c3c(C)c(CC)c(C)n3[B-](F)(F)[N+]2=C1C,,,,6.8 µM,,,,,,,,,,Active

# Reference: ChEMBL document CHEMBL3865807, “Syntheses and photodynamic activity of some glucose-conjugated BODIPY dyes” (Eur J Med Chem, 2016)
